Two compounds from ChEMBL document CHEMBL1142229, “Docosahexaenoic acid alters bilayer elastic properties” (Proc Natl Acad Sci U S A, 2007) can be followed below.

Active and inactive are the calls of the source. The rule behind the calls is not given here.

The nature of data set [1]: Partition coefficient (x10-4) across dioleoylphosphatidylcholine bilayer in presence of cholesterol. It counts as ADME. To be noted: lipid bilayer/electrolyte. The procedure, abridged:
(§1)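 Lipid/electrolyte partition coefficient measured with ADIFAB (0.2 μM) in 1 M NaCl, 10 mM Hepes, pH 7.0 at 25 ± 1°C. Extruded vesicles at ≈100 μM phospholipid; total fatty acid raised stepwise over 3–30 μM, 3–5 min equilibration per step. Emission read at 432 and 505 nm (excitation 386 nm), corrected for cuvette binding. Kp from free vs total FA and Vm/Va; triplicate, averaged over concentrations.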

A short description of data set [2]: Partition coefficient (x10-4) across dieicosenoyl-phosphatidylcholine bilayer. The format is ADME. The settings on record: lipid bilayer/electrolyte. In short, it runs like this:
as §1

A short description of data set [3]: Effect on gramicidin channel 13 activity. In short, it runs like this:
(§2)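 Planar bilayers of DC18:1PC (20 mg/ml in n-decane) across a ≈1.6 mm hole in a Teflon partition, in 1 M NaCl, 10 mM Hepes, pH 7.0. Opposite-helix-sense gA analogue pairs, gA(13) and AgA(15). Fatty acid added to both sides from ethanolic stock with NaOH and BHT, stirred 5 min, equilibrated 10 min. Single-channel currents and lifetimes recorded before and after addition. Where stated, cholesterol:DC18:1PC molar ratio 1:1.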

Data set [4] in a line: Activity at gramicidin A negative channel 15 assessed as increase in single channel current. The procedure, abridged:
as §2

Data set [5] in a line: Activity at gramicidin channel 13 assessed as increase in single channel current. In short, it runs like this:
as §2

Data set [6] in a line: Activity at gramicidin channel 13 assessed as increase in single channel current at 10 uM. The procedure, abridged:
as §2

Data set [7] can be described thus: Activity at gramicidin channel 13 assessed as increase in single channel current at 10 uM in presence of cholesterol. The procedure, abridged: as §2
The nature of data set [8]: Partition coefficient (x10-4) across dioleoylphosphatidylcholine bilayer. To be noted: lipid bilayer/electrolyte. It counts as ADME. In short, it runs like this:
as §1

Consider `CC/C=C\C/C=C\C/C=C\C/C=C\C/C=C\C/C=C\CCC(=O)O` [DOCONEXENT], for which the Partition coefficient is listed as 19 in data set [1], 20 in data set [2] and 20 in data set [8]. Further, the result in data set [3], in data set [4] and in data set [5] was Active. Besides, the Activity turned out to be 15% in data set [6] and 65% in data set [7].
In the case of `CCCCCCCC/C=C\CCCCCCCC(=O)O` [OLEIC ACID], the figures for the Partition coefficient in data set [2] and in data set [8] were 246 and 254, respectively. Also, the outcome in data set [3], in data set [4] and in data set [5] was inactive. Also, the Activity in data set [6] turned out to be 5%; in data set [7], 15%.
